Sampled rows, rich in hits. Any-hit rate of the full collection: about 1.9%.
VIM-2 inhibitor: VIM-2 metallo-beta-lactamase inhibitors, primary screen, biochemical, epi-absorbance readout, Pseudomonas aeruginosa enzyme. purified VIM-2, nitrocefin hydrolysis, epi-absorbance fluorescence. inhibition, % at 5.6 µM. 290,000 tested, 0.89% active. AID 1527, 2009;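 active = inhibition above the mean of all tested compounds plus 3 SD, cutoff set per screening run, cut at about 7.5% in these data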;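 note: red hydrolysis product quenches plate fluorescence so inhibitors raise well fluorescence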
UBC9 SUMO inh: inhibitors of in vitro SUMOylation cascade, primary screen, biochemical, HTRF, uHTS; SUMO-conjugating enzyme UBC9 (Homo sapiens), P63279; HTRF SUMOylation assay, SAE1/SAE2 + UBC9; inhibition, % at 35 µM; 290,000 tested, 0.36% active; in the data active = inhibition above about 50%, passing the limit was not always enough
Target sequence (P63279 whole entry, looked up): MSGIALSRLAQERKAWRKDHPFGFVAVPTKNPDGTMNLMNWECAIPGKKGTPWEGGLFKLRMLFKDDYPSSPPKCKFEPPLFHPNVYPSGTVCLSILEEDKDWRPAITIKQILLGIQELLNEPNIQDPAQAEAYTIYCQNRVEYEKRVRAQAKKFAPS
CTSL1 counter: Fasciola hepatica cathepsin L1 inhibitors, primary screen, counter-screen for PFM18AAP inhibitor project, biochemical, QFRET, fluorogenic peptide substrate. recombinant F. hepatica cathepsin L1, Z-Leu-Arg-MCA fluorescence. inhibition, % at 5.96 µM. 300,000 tested, 0.49% active;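 active = inhibition above the mean of all tested compounds plus 3 SD, set per screening campaign, cut at about 17% in these data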
T cell modulator: modulators of CD8 T cell-vesicle binding, primary screen, mouse 2C CD8+ T cells, flow cytometry; 2C CD8+ T cell-vesicle binding; stronger effect = lower value; 330,000 tested, 0.068% active; response (vesicle binding), % at 7 µM; AID 2052, 2009;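 active = response, share of CD8 T cells binding vesicles, and their 90th percentile fluorescence all below set limits, cut at about 80% in these data, passing the limit was not always enough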;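 note: values below 100% mean blocked vesicle binding to the CD8+ T cells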
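Material: murine 2C transgenic CD8+ T lymphocytes / Also added: QL9-peptide-loaded Drosophila micro-vesicles bearing Ld, ICAM-1 and B7-1 / Schedule: binding step 1.5 h, 37 °C, antibody labelling 20 min, ice / Signal: flow cytometry, PE anti-B7-1 (FL2) versus Alexa647 anti-CD8 (FL8), PFA-fixed / Evaluation: percent CD8+ FL2 mean versus row control / Benchmarks: naked versus QL9-loaded vesicles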
IMP-1 inhibitor: IMP-1 metallo-beta-lactamase inhibitors, primary screen, biochemical, epi-absorbance readout, Pseudomonas aeruginosa enzyme; inhibition, % at 5.6 µM; metallo-beta-lactamase IMP-1 (Pseudomonas aeruginosa); AID 1556, 2009; purified IMP-1, nitrocefin hydrolysis, epi-absorbance fluorescence; 290,000 tested, 0.45% active;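 active = inhibition above the mean plus 3 SD of all compounds in the same screening run, cut at about 4.5% in these data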
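system = purified recombinant IMP-1 beta-lactamase | amount = 0.2 nM IMP-1, as dispensed | medium = HEPES buffer pH 7.1 with ZnSO4 and Brij 35 | times = 25 °C, 15 min preincubation, 25 min reaction | detection = plate fluorescence quenching by hydrolysis product, ex 480/em 530 nm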
pCIP destab: p/CIP-EGFP fusion destabilizers, primary screen, fluorescence, F442A cells | Q05BA5 | 16 h | decrease of EGFP signal, % at 10 µM | 290,000 tested, 0.01% active;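 active = EGFP signal decrease of at least 30% at 10 µM or well 3 SD below plate mean, unless failing retest; inactive = the rest, including hits failing retest or dose response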
VIM-2 inh confirm: P. aeruginosa VIM-2 enzyme inhibition – biochemical, epi-absorbance, HTS, confirmation; shares compounds with IMP-1 inhibitor; purified VIM-2 enzyme, nitrocefin absorbance; inhibition, % at 5.6 µM; 200 tested, 73% active; in the data active = inhibition above about 8%
TEM-1 counter: Serine beta-lactamase TEM-1 inhibition, biochemical epi-absorbance counter-screen for IMP-1/VIM-2 inhibitor program; shares compounds with IMP-1 inhibitor; TEM-1 beta-lactamase, nitrocefin absorbance inhibition; inhibition, % at 5.6 µM; 200 tested, 50% active; in the data active = inhibition above about 0.66%
Target sequence (P62593 whole entry, looked up): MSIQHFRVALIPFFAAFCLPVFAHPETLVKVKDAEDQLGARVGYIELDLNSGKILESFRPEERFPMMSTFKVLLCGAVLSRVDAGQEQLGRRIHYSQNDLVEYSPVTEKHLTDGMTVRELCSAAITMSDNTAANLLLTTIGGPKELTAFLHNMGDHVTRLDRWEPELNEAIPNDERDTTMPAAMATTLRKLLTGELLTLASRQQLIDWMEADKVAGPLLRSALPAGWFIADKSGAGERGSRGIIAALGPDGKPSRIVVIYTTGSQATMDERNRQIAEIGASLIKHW
IMP-1 confirm: IMP-1 metallo-beta-lactamase inhibitors, confirmation, biochemical, epi-absorbance, hits shared with VIM-2 screen; shares compounds with IMP-1 inhibitor; purified IMP-1 enzyme, absorbance substrate hydrolysis; inhibition, % at 5.6 µM; 200 tested, 60% active; AID 2189, 2009; in the data active = inhibition above about 4.9%
Each line names hits and unclear results; the compound was inactive in the other large screens (follow-up assays come after a bar, where shown).

N#CC1=C(N)Oc2c(O)cc3ccccc3c2C1c1ccsc1 (stereo not given)	VIM-2 inhibitor 8.1, IMP-1 inhibitor 4.6 | VIM-2 inh confirm inactive | TEM-1 counter inactive | IMP-1 confirm inactive
COC(=O)CCSc1cc(NCCOC(C)=O)c([N+](=O)[O-])c2nonc12	none
O=C(NC1CC1)C1CCN(c2ncnc3c2sc2cccc(F)c23)CC1	VIM-2 inhibitor 13.9, IMP-1 inhibitor 5.1 | VIM-2 inh confirm 27.5 | TEM-1 counter inactive | IMP-1 confirm inactive
CCc1cc(=O)oc2cc(C)c(CN3CCCC(C)C3)c(O)c12 (stereo not given)	VIM-2 inhibitor 8.4, IMP-1 inhibitor 16.2 | VIM-2 inh confirm 10.2 | TEM-1 counter inactive | IMP-1 confirm inactive
Cc1ccc(N(CC(=O)NCCSc2nc3ccccc3s2)S(=O)(=O)c2ccccc2)c(C)c1	none
O=C(NC1CCCN(CCc2ccccc2)C1)c1c(F)cccc1F (stereo not given)	none
CCN(CC)CCn1c(=S)[nH]c2cc(C(=O)N3CC(C)CC(C)C3)ccc2c1=O (stereo not given)	none
S=C(Nc1ccccc1Cl)Nc1ccc(Cl)cc1Cl	none
CCCCc1c(O)nc(SCC(=O)O)[nH]c1=O	none
CC(C)(C)Nc1nc(Cl)nc(N(C#N)CN2C(=O)c3ccccc3S2(=O)=O)n1	VIM-2 inhibitor 11.6, IMP-1 inhibitor 10.7 | VIM-2 inh confirm inactive | TEM-1 counter inactive | IMP-1 confirm inactive
c1ccc(Nc2ccccc2Nc2ccccn2)nc1	VIM-2 inhibitor 32.2, IMP-1 inhibitor 50.1 | VIM-2 inh confirm inactive | TEM-1 counter 1.1 | IMP-1 confirm inactive
c1ccc(-c2nc(NCc3ccco3)c3ccccc3n2)nc1	VIM-2 inhibitor 14.8, IMP-1 inhibitor 8.8 | VIM-2 inh confirm 12.6 | TEM-1 counter inactive | IMP-1 confirm inactive
Cn1ccnc1SCC(=O)n1c2c(c3ccccc31)CCCC2	VIM-2 inhibitor 29.2, IMP-1 inhibitor 5.7 | VIM-2 inh confirm 8.5 | TEM-1 counter inactive | IMP-1 confirm inactive
COc1ccc(OC)c(NC(=O)C(=O)NNC(=O)c2cccs2)c1	none
Cc1cc(C)c(S(=O)(=O)N2CCOC2CNC(=O)C(=O)NCCc2ccc(S(N)(=O)=O)cc2)c(C)c1 (stereo not given)	none
COc1ccccc1N1N=C(c2ccc([N+](=O)[O-])cc2)CC1c1ccccc1 (stereo not given)	VIM-2 inhibitor 30.5, IMP-1 inhibitor 35.0 | VIM-2 inh confirm 17.7 | TEM-1 counter 26.8 | IMP-1 confirm 15.8
Cc1ccc(-c2nn(C)c(=O)c3ccccc23)cc1CO	none
CNC(=O)CSc1cn(CC(=O)N(C(C)C)C(C)C)c2ccccc12	none
NC(=O)CC(c1ccccc1)c1ccco1 (stereo not given)	none
CCCCc1cc(=O)oc2cc(C)c(CN3CCCC3)c(O)c12	VIM-2 inhibitor 8.3, IMP-1 inhibitor 14.3 | VIM-2 inh confirm inactive | TEM-1 counter inactive | IMP-1 confirm 5.6
CCN(CC)c1ccc(/C=C2\C(=N)N3N=C(CC(=O)N4CCOCC4)SC3=NC2=O)cc1	VIM-2 inhibitor 10.6, IMP-1 inhibitor 6.4 | VIM-2 inh confirm 9.3 | TEM-1 counter inactive | IMP-1 confirm inactive
O=C(O)c1ccccc1-c1ccc(/C=C/c2cc(C(F)(F)F)[nH]c(=O)n2)o1	VIM-2 inhibitor 8.2, IMP-1 inhibitor 5.5 (no result: CTSL1 counter, T cell modulator) | VIM-2 inh confirm 14.8 | TEM-1 counter 37.4 | IMP-1 confirm 11.1
